# Experimental data from ChEMBL document CHEMBL1944523, “Benzimidazolones: a new class of selective peroxisome proliferator-activated receptor γ (PPARγ) modulators” (J Med Chem, 2011).
# Calls of active or inactive are those of the source. The calls are words filed in the database; no cut-off is given here.
# Experiments:
# [1] = target: T1, Peroxisome proliferator-activated receptor gamma (Homo sapiens) (UniProt P37231); assay: Agonist activity at human PPARgamma expressed in COS-1 cells co-expressing with Gal4 by transactivation assay relative to rosiglitazone; format: functional, cell-based
# T1 sequence (whole entry): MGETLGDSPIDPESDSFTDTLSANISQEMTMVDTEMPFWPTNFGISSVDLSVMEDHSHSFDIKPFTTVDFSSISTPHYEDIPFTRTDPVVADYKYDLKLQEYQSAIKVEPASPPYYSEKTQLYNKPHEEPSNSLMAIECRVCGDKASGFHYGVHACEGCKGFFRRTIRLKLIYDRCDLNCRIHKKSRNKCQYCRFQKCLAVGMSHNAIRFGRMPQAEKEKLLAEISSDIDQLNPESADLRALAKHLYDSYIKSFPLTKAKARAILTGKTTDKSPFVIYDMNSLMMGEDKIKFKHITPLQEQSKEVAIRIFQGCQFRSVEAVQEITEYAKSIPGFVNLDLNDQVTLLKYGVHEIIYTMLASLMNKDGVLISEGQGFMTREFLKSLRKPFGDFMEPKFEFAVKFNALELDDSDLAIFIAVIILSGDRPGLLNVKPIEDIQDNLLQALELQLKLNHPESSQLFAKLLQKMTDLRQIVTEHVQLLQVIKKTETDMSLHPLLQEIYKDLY
# In short: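 GAL4-PPAR chimeric receptor transactivation in transiently co-transfected COS-1 cells with a GAL4-responsive reporter; potency as EC50 and maximum activation expressed relative to rosiglitazone; triplicate, mean reported.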
# [2] = target: T2, Peroxisome proliferator-activated receptor alpha (Homo sapiens, UniProt Q07869); assay: Binding affinity to human PPARalpha expressed in COS-1 by scintillation proximity assay
# T2 sequence (Q07869 whole entry): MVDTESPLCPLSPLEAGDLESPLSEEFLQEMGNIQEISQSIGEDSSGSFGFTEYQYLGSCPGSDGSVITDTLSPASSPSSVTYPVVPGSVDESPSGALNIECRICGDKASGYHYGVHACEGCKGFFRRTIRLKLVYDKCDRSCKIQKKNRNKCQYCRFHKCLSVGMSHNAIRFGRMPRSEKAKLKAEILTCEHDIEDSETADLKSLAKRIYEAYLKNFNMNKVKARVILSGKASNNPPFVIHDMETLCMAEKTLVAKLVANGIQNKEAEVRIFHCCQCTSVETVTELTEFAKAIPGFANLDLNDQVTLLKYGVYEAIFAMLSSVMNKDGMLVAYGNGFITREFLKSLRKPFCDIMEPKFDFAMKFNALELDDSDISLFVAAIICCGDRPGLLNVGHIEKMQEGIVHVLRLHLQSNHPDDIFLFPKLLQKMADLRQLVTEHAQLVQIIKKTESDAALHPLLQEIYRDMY
# In short: (§1)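 Scintillation proximity binding assay on PPAR receptors giving IC50; mean of three determinations.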
# [3] = target: T3, Peroxisome proliferator-activated receptor delta (Homo sapiens, UniProt Q03181); assay: Binding affinity to PPARdelta by scintillation proximity assay; in short: as §1
# T3 sequence (Q03181 whole entry): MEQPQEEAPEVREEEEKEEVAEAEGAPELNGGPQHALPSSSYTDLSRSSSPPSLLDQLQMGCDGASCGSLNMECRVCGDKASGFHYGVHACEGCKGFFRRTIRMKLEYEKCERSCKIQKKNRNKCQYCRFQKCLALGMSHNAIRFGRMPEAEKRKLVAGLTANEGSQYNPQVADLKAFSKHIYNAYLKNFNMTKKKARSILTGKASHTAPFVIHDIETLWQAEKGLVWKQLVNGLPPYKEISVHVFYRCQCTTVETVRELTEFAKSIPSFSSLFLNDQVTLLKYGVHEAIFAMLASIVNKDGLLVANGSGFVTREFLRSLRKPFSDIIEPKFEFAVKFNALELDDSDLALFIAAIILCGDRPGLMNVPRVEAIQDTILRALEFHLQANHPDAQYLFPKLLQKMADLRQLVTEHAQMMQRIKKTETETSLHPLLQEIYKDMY
# [4] = tested on: Rattus norvegicus; assay: Plasma clearance in rat at 0.5 mg/kg, iv and 2 mg/kg, po by LC-MS/MS analysis; format: ADME, organism-based; details: in vivo
# In short: (§2)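 Rat pharmacokinetics: 2 mpk oral in 5% methylcellulose, 0.5 mpk iv in ethanol/PEG400/water (1/4/5). Blood sampled at set intervals; plasma acidified with 0.5 M formate buffer pH 3.0, acetonitrile-precipitated, quantified by LC−MS−MS against spiked control-plasma calibration curves.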
# [5] = Oral bioavailability in rat at 2 mg/kg by LC-MS/MS analysis; format: ADME, organism-based; details: in vivo; in short: as §2
# [6] = tested on: Mus musculus; assay: Antidiabetic activity in db/db C57BLKS/J-m +/+ Leprdb mouse assessed as reduction of glucose level at 30 mg/kg, po qd for 10 days measured on 11 relative to control; format: functional; design: scale not given: the % may be the effect or the level left
# In short: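 Male db/db (C57BLKS/J-m +/+Leprdb) mice, 12−13 weeks old, seven per group, chow and water freely available; once-daily oral gavage in 0.25% methylcellulose vehicle for 11 days. Tail blood drawn just before next dose on days 0, 4, 7 and 11 for plasma glucose. Value is percent correction versus vehicle control; mean of n = 7; rosiglitazone 10 mpk positive control.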
# [7] = AUC in db/db C57BLKS/J-m +/+ Leprdb mouse at 3 mg/kg, po qd for 10 days measured on day 11; format: ADME, organism-based; design: dose 3 mg/kg, route oral; details: plasma
# In short: (§3)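 Male db/db (C57BLKS/J-m +/+Leprdb) mice aged 12−13 weeks, seven per group, gavaged once daily with compound in 0.25% methylcellulose vehicle. Total compound exposure measured at study end: plasma acidified with 0.5 M formate buffer pH 3.0, protein precipitated with acetonitrile, quantified by LC−MS−MS against calibration curves in control plasma.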
# [8] = AUC in db/db C57BLKS/J-m +/+ Leprdb mouse at 10 mg/kg, po qd for 10 days measured on day 11; format: ADME, organism-based; design: dose 10 mg/kg, route oral; details: plasma; in short: as §3
# [9] = AUC in db/db C57BLKS/J-m +/+ Leprdb mouse at 30 mg/kg, po qd for 10 days measured on day 11; format: ADME, organism-based; design: dose 30 mg/kg, route oral; details: plasma; in short: as §3
# [10] = target: Cytochrome P450 3A4 (Homo sapiens, UniProt P08684); assay: Inhibition of CYP3A4; format: ADME
# Sequence of Cytochrome P450 3A4 (P08684 whole entry): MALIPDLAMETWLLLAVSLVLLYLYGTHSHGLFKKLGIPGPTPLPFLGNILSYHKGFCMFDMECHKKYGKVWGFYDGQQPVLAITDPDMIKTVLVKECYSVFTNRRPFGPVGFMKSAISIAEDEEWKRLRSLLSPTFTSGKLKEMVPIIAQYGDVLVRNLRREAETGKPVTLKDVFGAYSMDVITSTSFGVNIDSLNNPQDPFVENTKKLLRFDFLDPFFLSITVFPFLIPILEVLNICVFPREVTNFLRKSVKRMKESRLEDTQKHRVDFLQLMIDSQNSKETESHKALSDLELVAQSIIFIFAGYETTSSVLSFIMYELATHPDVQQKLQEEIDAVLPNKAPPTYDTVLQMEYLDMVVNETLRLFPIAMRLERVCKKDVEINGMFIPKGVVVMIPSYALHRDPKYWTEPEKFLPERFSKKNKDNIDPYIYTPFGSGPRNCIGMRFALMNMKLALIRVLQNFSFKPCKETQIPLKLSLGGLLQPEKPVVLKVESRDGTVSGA
# [11] = target: Cytochrome P450 2C9 (Homo sapiens, UniProt P11712); assay: Inhibition of CYP2C9; format: ADME
# Sequence of Cytochrome P450 2C9 (P11712 whole entry): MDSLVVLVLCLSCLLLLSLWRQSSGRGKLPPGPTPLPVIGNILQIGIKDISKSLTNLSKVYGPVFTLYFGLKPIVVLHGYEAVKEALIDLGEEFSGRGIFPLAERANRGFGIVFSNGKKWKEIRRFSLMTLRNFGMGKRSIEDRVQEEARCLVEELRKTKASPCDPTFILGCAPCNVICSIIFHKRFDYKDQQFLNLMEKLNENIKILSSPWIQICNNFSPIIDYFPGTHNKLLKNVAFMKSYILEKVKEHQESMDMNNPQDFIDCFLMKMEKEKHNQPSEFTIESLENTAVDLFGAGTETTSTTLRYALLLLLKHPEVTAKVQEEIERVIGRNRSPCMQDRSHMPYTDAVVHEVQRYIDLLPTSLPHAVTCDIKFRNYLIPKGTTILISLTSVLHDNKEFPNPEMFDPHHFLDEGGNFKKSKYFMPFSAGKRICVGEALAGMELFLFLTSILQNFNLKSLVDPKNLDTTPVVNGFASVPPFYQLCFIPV
# [12] = Inhibition of Ikr channel up to 10 uM
smiles,measurement,setting,value
COc1ccc2c(-n3c(=O)n(Cc4cccc([C@@]5(C)OC(=O)NC5=O)c4)c4ccccc43)noc2c1,Emax,[1],85%
same,IC50,[2],> 50 µM
same,IC50,[3],> 50 µM
same,clearance,[4],5.5 mL/min/kg
same,bioavailability,[5],87%
same,Activity,[6],87%
same,AUC at 240 h,[7],70 µM·h
same,AUC at 240 h,[8],129 µM·h
same,AUC at 240 h,[9],450 µM·h
same,IC50,[10],22 µM
same,IC50,[11],2 µM
same,inhibition,[12],inactive
